SIAE inh – blocks human sialic acid acetylesterase; SIAE FP-Rh probe binding, fluorescence polarization; inhibition, % at 9.66 µM; actives 0.69% (n = 370,000); AID 1053197; Q9HAT2;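 active = inhibition above a cutoff: mean of compounds within the control limits plus 3 SD of those, cut at about 17% in these data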;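 note: 0% = plate median of compound wells and 100% = probe without SIAE protein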
Target sequence (Q9HAT2 whole entry, looked up): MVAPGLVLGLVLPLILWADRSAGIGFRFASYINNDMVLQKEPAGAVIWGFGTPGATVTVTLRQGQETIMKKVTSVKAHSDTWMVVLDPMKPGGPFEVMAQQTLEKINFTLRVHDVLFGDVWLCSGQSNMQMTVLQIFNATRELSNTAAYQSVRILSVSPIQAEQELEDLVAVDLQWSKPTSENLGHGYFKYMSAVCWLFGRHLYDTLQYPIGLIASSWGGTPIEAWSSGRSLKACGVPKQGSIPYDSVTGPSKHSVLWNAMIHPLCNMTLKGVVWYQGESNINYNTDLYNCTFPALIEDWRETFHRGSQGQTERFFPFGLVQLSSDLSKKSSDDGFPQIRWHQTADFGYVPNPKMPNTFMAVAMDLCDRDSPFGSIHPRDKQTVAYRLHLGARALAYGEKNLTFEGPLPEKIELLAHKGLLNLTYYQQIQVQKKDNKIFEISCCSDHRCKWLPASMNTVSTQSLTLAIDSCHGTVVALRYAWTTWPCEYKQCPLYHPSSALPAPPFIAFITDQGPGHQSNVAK
PAD4 inh – inhibitors of human PAD4. Q9UM07. recombinant PAD4, RCA probe fluorescence polarization. inhibition, % at 6.36 µM. actives 0.41% (n = 330,000). AID 485272;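 active = percent inhibition above a cutoff equal to the mean of all tested compounds plus 3 SD, cut at about 15% in these data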;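 note: 0% = PAD4 with RCA probe and DMSO and 100% = probe without PAD4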
PRMT1 FP inh – inhibitors of human PRMT1. Q99873. recombinant PRMT1, activity-based probe fluorescence polarization. inhibition, % at 2.79 µM. actives 1.3% (n = 370,000);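 active = inhibition above about 21% made by adding two undisclosed values, limit read from the data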
TCR CD3 inh – inhibitors of human TCR-CD3 interaction | TAMRA-labeled TCR probe fluorescence, biochemical | inhibition, % at 9.4 µM | actives 0.37% (n = 360,000) | AID 651800; in the data active = inhibition above about 19%;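 note: recombinant mutant TCR 2C K166C tagged with TAMRA read by polarization; 0% = receptor in buffer alone and 100% = receptor with positive control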
ABHD4 inh – ABHD4 (mouse) inhibition, primary FP screen; Q8VD66; purified mABHD4, FP-Rh probe fluorescence polarization; inhibition, % at 8.92 µM; actives 0.54% (n = 370,000); AID 720543;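 active = inhibition exceeding the mean over every tested compound plus 3 SD, cut at about 30% in these data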;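 note: 0% = plate median of compound wells and 100% = S159A mutant with DMSO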
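assay system = mABHD4 protein | compound dosing = single nominal dose of 8.92 µM, 0.89% DMSO final | read-out basis = percent inhibition of probe binding, normalized to plate controls | schedule = Enzyme–compound pre-incubation 45 min, then probe 60 min, both 25 °C | detection = fluorescence polarization, excitation 525 nm, emission 598 nm, BODIPY TMR filters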
HTRA1 inh – inhibitors of human serine peptidase HTRA1 | Q92743 | recombinant HTRA1, FP-rhodamine activity-based probe, fluorescence polarization | inhibition, % at 5.96 µM | actives 0.5% (n = 340,000) | AID 504803; in the data active = inhibition above about 36%;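 note: 0% = enzyme with DMSO and 100% = wells lacking enzyme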
PRMT1 confirm – PRMT1 (human) inhibition, FP confirmation; shares compounds with PRMT1 FP inh; recombinant His-PRMT1, activity-based probe fluorescence polarization; inhibition, % at 2.79 µM; actives 42% (n = 3,300); AID 687036;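 active = mean inhibition across replicates above the hit cutoff derived for the earlier primary screen, cut at about 22% in these data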
An asterisk follows results filed as active; nt = no result shown. Compounds with a hit are over-represented: about 2.9% of the library has one in this group of screens.

SMILES | SIAE inh | PAD4 inh | PRMT1 FP inh | TCR CD3 inh | ABHD4 inh | HTRA1 inh | PRMT1 confirm
COc1ccc(NC(=O)CSc2nc3ccsc3c(=O)n2Cc2ccccn2)c(OC)c1 | 5 | 1 | 29* | 13 | 5 | -1 | 1
CCOc1ccc2[nH]c(=O)c(CN(Cc3ccco3)C(=O)c3ccc(Br)cc3)cc2c1 | -5 | nt | 36* | -19 | -8 | -23 | 0
CC(=NNC(=S)N1CC2CCC(CC2)C1)c1cnccn1 | 0 | nt | 25* | 1 | 9 | 13 | 2
Cc1cccc(-c2cccc3c4c([nH]c23)[C@@H]2C[C@H](N(C)C(=S)Nc3ccc(C#N)cc3)[C@H]([C@H](C)O)CN2CC4)c1 | 9 | nt | -2 | nt | -2 | nt | nt
CN1CCCC(OC(=O)c2ccc(S(=O)(=O)N(C)C)cc2)C1 (stereo not given) | -2 | 3 | 34* | -2 | 9 | 2 | -1
CCC[C@H]1[C@@H](NC(=O)C#Cc2ccccc2)CC[C@@]23CCCN2C(=O)CCC[C@@H]13 | -3 | nt | -4 | nt | -1 | nt | nt
O=C(CSC1=NCCN1)NC(c1ccccc1)c1ccccc1 | 2 | 12 | 41* | 8 | -2 | 9 | 26*
CCN(C(=O)CN1CCCc2cc(C)ccc21)c1c(N)n(Cc2ccccc2)c(=O)[nH]c1=O | -4 | nt | 30* | -21 | -39 | -2 | 12
COC(=O)C1CN(Cc2ccc(F)cc2)CCS(=O)(=O)N1Cc1cn(Cc2ccc(Cl)cc2)nn1 (stereo not given) | 0 | nt | 0 | nt | -4 | nt | nt
COc1cccc(NC(=O)CN(C)C(=O)c2cc(-c3ccc(C)o3)nc3ccccc23)c1 | -11 | 1 | 51* | -3 | 0 | -23 | 12
Cc1ccc(-n2c(SCc3cccc4ccccc34)nnc2-c2ccccn2)cc1 | -1 | nt | -8 | nt | -4 | nt | nt
COC(=O)c1ccc(CCc2cc(O)c(Br)cc2O)cc1 | 9 | nt | 103* | -9 | 2 | -5 | 72*
COc1ccc(-c2cc(-c3nnc(SCC(=O)NC4CCCCC4)n3N)[nH]n2)cc1 | -4 | nt | -2 | nt | 5 | nt | nt
COC(=O)[C@]12C[C@H](CC(=O)NCCCCc3ccccc3)C(=O)N(Cc3ccc(Cl)cc3Cl)C1=C[C@H](COCc1ccccc1)O[C@@H]2C | -13 | nt | 4 | nt | -6 | nt | nt
Cc1ccc2[nH]c(=O)c(C(c3nnnn3C3CCCC3)N3CCCc4ccccc43)cc2c1 (stereo not given) | -3 | 0 | 35* | -1 | 5 | -6 | -3
Cc1ccc(/C=C/C(=O)NC2CCCCCCC2)o1 | 6 | -5 | 50* | -3 | 6 | -9 | 59*
CCCOc1cccc(C2C(C(=O)c3ccco3)=C(O)C(=O)N2c2nnc(C)s2)c1 (stereo not given) | 2 | -14 | 32* | -6 | 7 | 6 | 10
Cc1c[nH]c2cccc(-c3ccc4c(c3)OCO4)c12 | 8 | nt | -1 | nt | -4 | nt | nt
CCOC(=O)CC[C@@]1(C(=O)OCC)C[C@@H](CC(=O)NCC23CC4CC(CC(C4)C2)C3)C(=O)N2CCCC=C21 | -3 | nt | 1 | nt | 2 | nt | nt
CC(=O)OCC1=C(C(=O)O)N2C(=O)C(NC(=O)c3ccc(COc4cccc(Cl)c4Cl)o3)C2SC1 (stereo not given) | -14 | -4 | 37* | 10 | -3 | -44 | 13
O=C(CSc1ccccc1)NC1=NCCS1 | 0 | 1 | 1 | -7 | 5 | 1 | nt
Cc1ccc(-n2sc3cc(F)ccc3c2=O)c(C)c1 | 6 | nt | 92* | 5 | 18 | 1 | 81*
Cc1ccc(C)c(NC(=O)CSc2sc3c(O)cc(=O)[nH]c3c2C#N)c1 | 0 | -1 | 55* | 8 | 4 | -2 | 7
CCNc1nc(N)c([N+](=O)[O-])c(Nc2cccc(Cl)c2)n1 | 1 | nt | -3 | nt | -4 | nt | nt
C=CCSC1=C(C#N)C(c2ccc(OCC)cc2)CC(=O)N1 (stereo not given) | -5 | -4 | 29* | 5 | 4 | -4 | 11
SMILES | SIAE inh | PAD4 inh | PRMT1 FP inh | TCR CD3 inh | ABHD4 inh | HTRA1 inh | PRMT1 confirm
C[C@H]1COc2cc(Br)ccc2S(=O)(=O)N1Cc1cn(Cc2ccco2)nn1 | 5 | nt | -8 | nt | 3 | nt | nt
COc1ccc(-c2ccc3c(n2)CCCN3S(=O)(=O)c2ccc(C#N)cc2)cc1 | -2 | nt | 45* | -4 | -2 | nt | 26*
Cc1ccc(C2=N/C(=C\c3coc4ccccc4c3=O)C(=O)O2)cc1 | 4 | nt | 37* | 3 | 19 | nt | 1
C[C@H](O)[C@@H]1C(=O)N2CCc3c([nH]c4cccc(-c5ccccc5)c34)[C@@H]2C[C@@H]1N(C)C(=O)c1ccco1 | -2 | nt | 8 | -1 | -7 | nt | nt
Cc1ccc(/C=C/C(=O)NCCc2cccc(Cl)c2)o1 | -1 | -2 | 46* | -2 | 6 | -16 | 90*
Cc1ccc(/C=C/C(=O)Nc2ccc(S(N)(=O)=O)cc2)o1 | -6 | -2 | 76* | -5 | -18 | -2 | 81*
COc1ccc(S(=O)(=O)N2CN(Cc3ccco3)c3nc4ccccc4nc32)cc1 | -3 | -1 | 9 | 9 | -1 | 30 | nt
COC(=O)[C@H]1C[C@@]2(C#N)c3ccccc3N(C(=O)OC(C)(C)C)[C@H]2N1C(=O)OC(C)(C)C | 4 | nt | -1 | nt | 2 | nt | nt
COC(=O)[C@@]1(Sc2ccc(C)cc2)CC(=O)N[C@@H]1c1ccco1 | 7 | nt | 52* | 10 | 25 | nt | 1
CC(=O)Nc1sc2c(c1-c1nc3ccccc3s1)CCN(C(C)C)CC2 | 4 | nt | 37* | nt | 15 | nt | 11
COc1ccc(CC(=O)n2[nH]c(=O)ccc2=O)cc1OC | 1 | 3 | 75* | 11 | 0 | nt | 96*
O=S1(=O)c2ccc(Br)cc2OC[C@@H](Cc2ccccc2)N1Cc1cn(Cc2ccc(Cl)cc2)nn1 | -1 | nt | 2 | nt | -8 | nt | nt
Cc1ccc(/C=C/C(=O)Nc2nccs2)o1 | 3 | -6 | 29* | -5 | 19 | -4 | 5
O=C1CCCN1CCC1CCN(C2CC(=O)N(Cc3ccc(N4CCCC4=O)cc3)C2=O)CC1 (stereo not given) | -4 | -5 | 93* | -6 | -11 | 0 | 7
C=CCNC(=O)c1ccsc1N | 8 | nt | 27* | 16 | 21 | nt | 12
COc1ccc(N2C(=O)CC(SCC(=O)O)C2=O)cc1 (stereo not given) | -4 | 0 | 25* | 1 | 1 | -7 | 11
O=C1c2sc3nc4ccccc4n3c2C(=O)N1c1ccccc1Cl | -9 | 3 | 0 | 2 | -10 | -21 | nt
Cc1[nH]c2ccccc2c1/C=N\NC(=O)c1ccccc1Cl | 3 | nt | 0 | 8 | 1 | 12 | nt
CN(C)C=Nc1nc2c(Br)ccc(Br)c2cc1C(=O)NCC(C)(C)C | -1 | nt | 0 | nt | -1 | nt | nt
CCc1ccc(Nc2ccc(C(N)=O)cc2[N+](=O)[O-])cc1 | -3 | -2 | -4 | -1 | 1 | -2 | nt
Cn1ccnc1C(O)c1cc(C(C)(C)C)c(O)c(C(C)(C)C)c1 (stereo not given) | -4 | -5 | 37* | 0 | 9 | -10 | 13
O=c1[nH]c2cc3c(cc2cc1CN(Cc1cccnc1)Cc1nnnn1Cc1ccco1)OCCO3 | 7 | -5 | 35* | 16 | 12 | 0 | 27*

Screens deposited in PubChem BioAssay by The Scripps Research Institute Molecular Screening Center.
